According to paper PMC11439047 (Nature Communications, 2024):
Positions count from the first letter of the chain named.

Legend:
P2X1 receptor K136W = target: T1, P2X1 receptor K136W (Homo sapiens, UniProt P51575, K136W); assay: Saturation radioligand binding with [3H]-α,β-methylene ATP
T1 sequence (P51575 1-399 K136W): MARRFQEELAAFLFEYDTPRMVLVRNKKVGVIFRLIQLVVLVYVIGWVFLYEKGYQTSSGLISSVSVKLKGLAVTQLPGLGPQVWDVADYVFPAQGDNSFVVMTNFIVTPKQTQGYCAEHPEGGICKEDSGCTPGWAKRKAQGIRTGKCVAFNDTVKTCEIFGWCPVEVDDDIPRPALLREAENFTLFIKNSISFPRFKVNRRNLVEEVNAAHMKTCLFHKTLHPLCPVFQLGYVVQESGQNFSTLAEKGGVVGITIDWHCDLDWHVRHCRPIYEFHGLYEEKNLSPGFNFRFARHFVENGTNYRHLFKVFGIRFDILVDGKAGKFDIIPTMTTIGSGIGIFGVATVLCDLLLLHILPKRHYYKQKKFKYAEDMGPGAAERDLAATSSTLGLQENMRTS
In short: (§1)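 Whole HEK293 Flp-In T-REx cells stably expressing receptor, tetracycline-induced (150 ng/ml, 2 days), 15,000 cells/well, washed in HEPES binding buffer pH 7.4 with Ca2+/Mg2+. Increasing [3H]-α,β-methylene ATP added, 3 h room temperature with gentle agitation; non-specific binding with 10 μM ATP. Ice-cold 0.9% NaCl washes, scintillation counting (CCPM). Specific binding fitted one-site; values above 300 nM termed not defined.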

P2X1 receptor M214A = target: T2, P2X1 receptor M214A (Homo sapiens, UniProt P51575, M214A); assay: Calcium ion influx assay; assay type: cell-based
T2 sequence (P51575 1-399 M214A): T1 sequence (P51575 1-399 K136W) with W136K, M214A

P2X1 receptor K136A = target: T3, P2X1 receptor K136A (Homo sapiens, UniProt P51575, K136A); assay: Saturation radioligand binding with [3H]-α,β-methylene ATP
T3 sequence (P51575 1-399 K136A): T1 sequence (P51575 1-399 K136W) with W136A
In short: as §1

P2X1 receptor F188L = target: T4, P2X1 receptor F188L (Homo sapiens, UniProt P51575, F188L); assay: Calcium ion influx assay; assay type: cell-based; conditions: maximal α,β-methylene ATP
T4 sequence (P51575 1-399 F188L): T1 sequence (P51575 1-399 K136W) with W136K, F188L

P2X1 receptor D170A = target: T5, P2X1 receptor D170A (Homo sapiens, UniProt P51575, D170A); assay: Calcium ion influx assay; assay type: cell-based
T5 sequence (P51575 1-399 D170A): T1 sequence (P51575 1-399 K136W) with W136K, D170A
In short: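 Tetracycline-induced (150 ng/mL, 2 days) stable HEK293 Flp-In T-REx cells at 15,000 cells/well, loaded with Fluo-8 for 1 h at 37 °C in probenecid-containing HEPES buffer, pH 7.4. Then 30 min buffer incubation, 20 s baseline, agonist addition and 2 min reading (ex 485/em 525 nm). Max-minus-min fluorescence normalised to 10 µM ionomycin, rescaled 0–100. Constrained four-parameter fit; EC50 per experiment; four independent experiments, triplicate.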

binding affinity compared to WT-P2X1 (P2X1 receptor K136W): similar | fold decrease in potency compared to WT-P2X1 (P2X1 receptor M214A): 7 fold | binding affinity compared to WT-P2X1 (P2X1 receptor K136A): similar | time to achieve 50% decay, times WT-P2X1 (P2X1 receptor F188L): approximately 1.5 times | fold decrease in potency compared to WT-P2X1 (P2X1 receptor D170A): 58 fold
SMILES: Nc1ncnc2c1ncn2[C@@H]1O[C@H](COP(=O)(O)CP(=O)(O)OP(=O)(O)O)[C@@H](O)[C@H]1O [α,β-methylene ATP]
desensitisation rate compared to WT-P2X1 (P2X1 receptor M214A; maximal α,β-methylene ATP): significantly slowed the desensitisation rate
